In ChEMBL document CHEMBL4257566, “Design, synthesis and structure-based optimization of novel isoxazole-containing benzamide derivatives as FtsZ modulators” (Eur J Med Chem, 2018):
Converted amounts (≈) assume the structure as drawn. The source made the active and inactive calls. The calls are words filed in the database; no cut-off is given here.

What was measured:
Staphylococcus aureus [1] = assay: Bactericidal activity against methicillin-resistant Staphylococcus aureus ATCC 43300 assessed as reduction in viable bacterial count at 4 times MIC after 6 hrs by time-kill assay; type: functional, organism-based
Outline: (§1)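 Growing culture diluted to about 10⁶ CFU/mL in CAMH broth containing compound, then shaken at 37 °C. At set times, samples were serially diluted tenfold in CAMH broth and three dilutions plated on TSA. CFU/mL counted after 24 h at 37 °C. Detection limit 10³ CFU/mL. Points are the mean of two independent runs, with SD.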

[2] = biological target: T1, Cell division protein FtsZ (Bacillus subtilis (strain 168)) (UniProt P17865); assay: Induction of Bacillus subtilis FtsZ assessed as increase in size of polymer at 10 ug/ml after 20 mins by transmission electron microscopic analysis
T1 sequence (whole entry): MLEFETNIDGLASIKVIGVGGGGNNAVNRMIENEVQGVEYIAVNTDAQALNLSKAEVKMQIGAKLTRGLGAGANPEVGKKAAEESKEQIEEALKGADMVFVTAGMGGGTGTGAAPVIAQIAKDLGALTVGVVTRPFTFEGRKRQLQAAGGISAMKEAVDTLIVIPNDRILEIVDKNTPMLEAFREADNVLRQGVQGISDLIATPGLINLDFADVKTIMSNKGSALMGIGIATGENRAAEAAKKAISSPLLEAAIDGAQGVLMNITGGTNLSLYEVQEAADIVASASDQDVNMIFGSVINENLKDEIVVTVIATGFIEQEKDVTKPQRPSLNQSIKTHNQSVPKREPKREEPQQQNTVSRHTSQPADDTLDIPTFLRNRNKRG
Outline: (§2)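 Purified B. subtilis FtsZ incubated with or without compound at room temperature for 20 min in polymerization buffer (50 mM MES, 50 mM KCl, 2 mM magnesium acetate, 1 mM GTP). Samples put on glow-discharged Formvar/carbon copper grids, negatively stained with 1% phosphotungstic acid for 1 min, imaged by TEM at 100 kV.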

Bacillus pumilus [3] = assay: Antibacterial activity against Bacillus pumilus CMCC63202 after 24 hrs by broth microdilution based CLSI method; type: functional; details: CMCC63202, 24 h
Staphylococcus aureus [4] = assay: Antibacterial activity against methicillin-resistant Staphylococcus aureus ATCC 43300 after 24 hrs by broth microdilution based CLSI method; type: functional; details: ATCC 43300, 24 h
Staphylococcus aureus [5] = assay: Bactericidal activity against methicillin-resistant Staphylococcus aureus ATCC 43300 assessed as reduction in viable bacterial count at 0.5 times MIC after 24 hrs by time-kill assay; type: functional, organism-based; outline: as §1
Staphylococcus aureus [6] = assay: Selectivity ratio of MBC for methicillin-resistant Staphylococcus aureus ATCC 43300 to MIC for methicillin-resistant Staphylococcus aureus ATCC 43300; type: functional
Outline: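 Ratio of MBC to MIC. Both come from the same CLSI broth microdilution run: 2-fold dilutions from 64 to 0.125 µg/mL in CAMH broth, 24 h at 37 °C. MIC is the last well without turbidity. MBC is the lowest concentration giving a ≥3-log CFU drop after plating on TSA for 24 h. Ratio 1–2 is read as bactericidal, ≥8 as bacteriostatic.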

Bacillus pumilus [7] = assay: Antibacterial activity against Bacillus pumilus CMCC63202 assessed as increase in bacterial cell length at 0.5 times MIC after 18 hrs by phase-contrast optical microscopic analysis; type: functional, organism-based
Outline: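 Harvested cells resuspended in PBS, spotted on poly-L-lysine (0.1% w/v) coated slides and cell length examined by phase-contrast microscopy at 40 magnification.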

Staphylococcus aureus [8] = assay: Antibacterial activity against clinical isolate of penicillin-resistant Staphylococcus aureus after 24 hrs by broth microdilution based CLSI method; type: functional
Staphylococcus aureus [9] = assay: Bactericidal activity against Staphylococcus aureus ATCC 25923 incubated for 24 hrs followed by plating onto tryptic soy agar plates and further incubated for 24 hrs by broth microdilution based CLSI method; type: functional; details: ATCC 25923, 24 h
Staphylococcus aureus [10] = assay: Antibacterial activity against methicillin-resistant Staphylococcus aureus ATCC 43300 infected in mouse assessed as reduction of bacterial burden in blood at 30 mg/kg, ip administered 0.1, 3, 6, 9 and 12 hrs postinfection and measured at 24 hrs post last dose; type: functional, organism-based
HeLa = assay: Cytotoxicity in human HeLa cells assessed as reduction in cell viability after 36 hrs by MTT assay; type: cell-based
Outline: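 HeLa cells seeded at 10⁴ cells/well and left overnight, then exposed to compound for 36 h. MTT (5 mg/mL solution) added for 4 h at 37 °C, medium replaced by DMSO for 10 min, absorbance read at 570 nm.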

Bacillus subtilis [11] = assay: Potency index, ratio of PC190723 MIC to test compound MIC for antibacterial activity against Bacillus subtilis ATCC 9372 after 24 hrs by broth microdilution based CLSI method
[12] = biological target: T1, Cell division protein FtsZ (Bacillus subtilis (strain 168)); assay: Induction of Bacillus subtilis FtsZ assessed as increase in bundling of protofilament at 10 ug/ml after 20 mins by transmission electron microscopic analysis; outline: as §2
Mus musculus = assay: Toxicity in mouse infected with methicillin-resistant Staphylococcus aureus ATCC 43300 assessed as mouse death at 30 mg/kg, ip administered 0.1, 3, 6, 9 and 12 hrs postinfection and measured after 1 week; type: organism-based; details: in vivo, 168 h
Outline: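 KM mice (about 20 g) infected i.v. with 5.4 × 10⁷ CFU MRSA in 0.1 mL saline. Dosing i.p. in vehicle of 1% DMAC, 30% TEG, 7% HPβCD in water (final), with a vehicle-only group. Deaths recorded for one week after bacterial inoculation.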

Staphylococcus aureus [13] = assay: Bactericidal activity against clinical isolate of penicillin-resistant Staphylococcus aureus incubated for 24 hrs followed by plating onto tryptic soy agar plates and further incubated for 24 hrs by broth microdilution based CLSI method; type: functional
Outline: (§3)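 MBC taken from the CLSI broth microdilution plates. These held 2-fold serial dilutions from 64 to 0.125 µg/mL in cation-adjusted Mueller-Hinton broth, seeded with log-phase bacteria and incubated aerobically for 24 h at 37 °C. Well aliquots were plated on TSA and colonies counted after 24 h. MBC is the lowest concentration giving a ≥3-log CFU reduction.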

Staphylococcus aureus [14] = assay: Selectivity ratio of MBC for Staphylococcus aureus ATCC 25923 to MIC for Staphylococcus aureus ATCC 25923; type: functional
Pseudomonas aeruginosa = assay: Antibacterial activity against Pseudomonas aeruginosa ATCC 27853 after 24 hrs by broth microdilution based CLSI method; type: functional; details: ATCC 27853, 24 h
[15] = biological target: T1, Cell division protein FtsZ (Bacillus subtilis (strain 168)); assay: Induction of Bacillus subtilis FtsZ polymerization at 10 ug/ml in presence of GTP by microtiter plate-based light-scattering assay
Outline: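 Recombinant purified B. subtilis FtsZ (5 µM) with 1 mM GTP in 50 mM MES, 50 mM KCl, 2 mM magnesium acetate, compound 0–10 µg/mL. Polymerization followed as light scattering (A340) continuously at 25 °C for 30 min. DMSO vehicle and a non-FtsZ control were included.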

Bacillus pumilus [16] = assay: Potency index, ratio of PC190723 MIC to test compound MIC for Bacillus pumilus CMCC63202 after 24 hrs by broth microdilution based CLSI method; type: functional
[17] = biological target: T1, Cell division protein FtsZ (Bacillus subtilis (strain 168)); assay: Induction of Bacillus subtilis FtsZ assessed as increase in thickness of polymer size at 10 ug/ml after 20 mins by transmission electron microscopic analysis; outline: as §2
Staphylococcus aureus [18] = assay: Bactericidal activity against methicillin-resistant Staphylococcus aureus ATCC 43300 assessed as reduction in viable bacterial count at 1 to 2 times MIC after 12 hrs by time-kill assay; type: functional; outline: as §1
Staphylococcus aureus [19] = assay: Bactericidal activity against methicillin-resistant Staphylococcus aureus ATCC 43300 incubated for 24 hrs followed by plating onto tryptic soy agar plates and further incubated for 24 hrs by broth microdilution based CLSI method; type: functional; details: ATCC 43300, 24 h; outline: as §3
Escherichia coli = assay: Antibacterial activity against Escherichia coli ATCC 25922 after 24 hrs by broth microdilution based CLSI method; type: functional; details: ATCC 25922, 24 h
Staphylococcus aureus [20] = assay: Antibacterial activity against Staphylococcus aureus ATCC 25923 after 24 hrs by broth microdilution based CLSI method; type: functional; details: ATCC 25923, 24 h
Bacillus subtilis [21] = assay: Antibacterial activity against Bacillus subtilis ATCC 9372 after 24 hrs by broth microdilution based CLSI method; type: functional; details: ATCC 9372, 24 h

**Q.** How did the Activity (Staphylococcus aureus [1]) turn out when `CC(C)(C)c1ccc(-c2cc(COc3ccc(F)c(C(N)=O)c3F)no2)cc1` was run?
**A.** Its Activity is “Active”.

**Q.** What about the Activity [2] of the same compound?
**A.** Its Activity is “Active”.

**Q.** What about the MIC (Bacillus pumilus [3]) of the same compound?
**A.** The MIC was 0.03 µg/mL (≈ 0.0776 µM).

**Q.** And the MIC (Staphylococcus aureus [4])?
**A.** The MIC was 2 µg/mL (≈ 5.18 µM).

**Q.** What about the Activity (Staphylococcus aureus [5]) of the same compound?
**A.** Its Activity is “inactive”.

**Q.** What about the Ratio (Staphylococcus aureus [6]) of the same compound?
**A.** Its Ratio is 1.

**Q.** What about the Activity (Bacillus pumilus [7]) of the same compound?
**A.** The Activity was “Active”.

**Q.** What about the MIC (Staphylococcus aureus [8]) of the same compound?
**A.** The MIC was 4 µg/mL (≈ 10.4 µM).

**Q.** And the MBC (Staphylococcus aureus [9])?
**A.** Its MBC is 4 µg/mL (≈ 10.4 µM).

**Q.** And the Activity (Staphylococcus aureus [10])?
**A.** The Activity was “Active”.

**Q.** And the IC50 (HeLa)?
**A.** The IC50 was > 128 µg/mL.

**Q.** What about the Ratio (Bacillus subtilis [11]) of the same compound?
**A.** Its Ratio is 32.

**Q.** What about the Activity [12] of the same compound?
**A.** Its Activity is “Active”.

**Q.** And the Activity (Mus musculus)?
**A.** Its Activity is “Non-Toxic”.

**Q.** What about the MBC (Staphylococcus aureus [13]) of the same compound?
**A.** Its MBC is 8 µg/mL (≈ 20.7 µM).

**Q.** What about the Ratio (Staphylococcus aureus [14]) of the same compound?
**A.** The Ratio was 2.

**Q.** And the MIC (Pseudomonas aeruginosa)?
**A.** Its MIC is > 64 µg/mL.

**Q.** What about the Activity [15] of the same compound?
**A.** Its Activity is “Active”.

**Q.** What about the Ratio (Bacillus pumilus [16]) of the same compound?
**A.** The Ratio was 32.

**Q.** And the Activity [17]?
**A.** The Activity was “Active”.

**Q.** What about the viable count (Staphylococcus aureus [18]) of the same compound?
**A.** The viable count was 1000 CFU/mL.

**Q.** And the MBC (Staphylococcus aureus [19])?
**A.** The MBC was 2 µg/mL (≈ 5.18 µM).

**Q.** What about the MIC (Escherichia coli) of the same compound?
**A.** Its MIC is > 64 µg/mL.

**Q.** And the MIC (Staphylococcus aureus [20])?
**A.** The MIC was 2 µg/mL (≈ 5.18 µM).

**Q.** And the MIC (Bacillus subtilis [21])?
**A.** The MIC was 0.015 µg/mL (≈ 0.0388 µM).
